Consider 4 molecules from ChEMBL document CHEMBL2146415, “Antibacterial activities of Groebke-Blackburn-Bienaymé-derived imidazo[1,2-a]pyridin-3-amines” (Bioorg Med Chem, 2012).

≈ marks a conversion by molar mass, not a printed value. Calls of active or inactive are those of the source. No cut-off for these calls is given here.

The subject of data set [1] is Staphylococcus epidermidis. As to the kind of experiment: Bacteriostatic activity against coagulase negative Staphylococcus epidermidis ATCC 35983 by CLSI broth microdilution method. It counts as functional. In outline:
(§1)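 MIC was determined by CLSI broth microdilution in non-cation-supplemented Mueller-Hinton broth, using OD600 0.5 cultures diluted 10-fold and 2-fold compound dilutions, overnight at 37°C, A600 read-out.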
(In general: Dilution methods test growth across graded concentrations, often in twofold steps.)

Data set [2] deals with T1, Toll-like receptor 7 (Homo sapiens) (UniProt Q9NYK1).
T1 sequence (whole entry): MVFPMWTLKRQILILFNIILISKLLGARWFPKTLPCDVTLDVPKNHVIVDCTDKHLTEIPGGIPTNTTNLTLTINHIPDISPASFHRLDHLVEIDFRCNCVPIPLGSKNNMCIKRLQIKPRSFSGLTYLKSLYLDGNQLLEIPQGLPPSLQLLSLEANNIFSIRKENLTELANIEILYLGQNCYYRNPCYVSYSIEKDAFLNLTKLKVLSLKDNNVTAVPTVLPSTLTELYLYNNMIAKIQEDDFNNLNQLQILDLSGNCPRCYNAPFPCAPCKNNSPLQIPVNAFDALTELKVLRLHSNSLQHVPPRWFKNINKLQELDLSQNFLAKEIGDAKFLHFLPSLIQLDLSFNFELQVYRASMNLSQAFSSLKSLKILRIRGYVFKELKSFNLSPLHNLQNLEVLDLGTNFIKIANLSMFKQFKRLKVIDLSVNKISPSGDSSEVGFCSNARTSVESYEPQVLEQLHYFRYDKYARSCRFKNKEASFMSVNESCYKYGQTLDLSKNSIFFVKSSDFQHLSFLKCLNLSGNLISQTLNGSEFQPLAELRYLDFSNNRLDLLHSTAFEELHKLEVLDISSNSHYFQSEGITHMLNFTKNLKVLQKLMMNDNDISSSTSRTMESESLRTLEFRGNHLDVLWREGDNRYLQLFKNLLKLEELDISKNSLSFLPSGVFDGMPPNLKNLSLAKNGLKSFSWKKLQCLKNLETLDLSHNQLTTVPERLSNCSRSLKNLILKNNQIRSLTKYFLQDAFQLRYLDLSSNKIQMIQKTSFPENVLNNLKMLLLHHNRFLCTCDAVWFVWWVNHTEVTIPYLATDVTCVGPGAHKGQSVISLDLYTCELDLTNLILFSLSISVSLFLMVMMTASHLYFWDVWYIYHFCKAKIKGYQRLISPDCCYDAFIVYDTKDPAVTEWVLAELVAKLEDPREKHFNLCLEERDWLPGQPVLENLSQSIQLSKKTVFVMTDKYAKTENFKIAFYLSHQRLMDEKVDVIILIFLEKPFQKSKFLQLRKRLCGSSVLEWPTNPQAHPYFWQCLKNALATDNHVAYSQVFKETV
The data set is described as follows: Agonist activity at human TLR7 expressed in HEK293 cells co-transfected with NF-kappaB/sAP gene assessed as induction of NF-kappaB activation up to 250 uM by reporter gene assay. The class given is functional, cell-based.

A further data set concerns Streptococcus pyogenes. As to the kind of experiment: Bacteriostatic activity against Streptococcus pyogenes clinical isolate by CLSI broth microdilution method. The class given is functional. Summed up:
as §1

Data set [3] has as its target T1, Toll-like receptor 7 (Homo sapiens). The data set is described as follows: Antagonist activity at TLR7 expressed in HEK293 cells co-transfected with NF-kappaB/sAP gene assessed as inhibition of gardiquimod-induced NF-kappaB activation up to 250 uM by reporter gene assay. It counts as functional, cell-based. A general note: In a reporter assay the amount or activity of a reporter protein is the signal.

The subject of a further data set is Escherichia coli. The data set is described as follows: Antibacterial activity against Escherichia coli ATCC 9637 in presence of 6.6 ug/mL polymyxin B […]. The class given is functional, organism-based. In outline:
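Broth microdilution per CLSI. Mid-log cultures in non-cation-supplemented Mueller-Hinton broth were adjusted to OD600 0.5, diluted 10-fold, and added to equal volumes of 2-fold serially diluted compound. Plates were sealed and incubated overnight at 37°C, then read at A600. MIC was the lowest concentration inhibiting growth. Reference antibiotics were run alongside.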

The test system of data set [4] is Staphylococcus aureus. The data set is described as follows: Bactericidal activity against methicillin resistant Staphylococcus aureus ATCC 33591 by broth microdilution method. It counts as functional, organism-based. Summed up:
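MBC by microdilution subculture: 0.5 μL from each well of the parent MIC plate (MRSA ATCC 33591) diluted into 80 μL fresh Mueller-Hinton broth, incubated overnight at 37°C, absorbance read at 600 nm.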

Data set [5] deals with Staphylococcus aureus. The data set is described as follows: Bacteriostatic activity against methicillin resistant Staphylococcus aureus ATCC 33591 by CLSI broth microdilution method. The class given is functional.
The subject of data set [6] is Staphylococcus aureus. The data set is described as follows: Bacteriostatic activity against wild type Staphylococcus aureus ATCC 13709 by CLSI broth microdilution method. The class given is functional. In outline: as §1
A short description of data set [7]: Chemical stability in aqueous solution of the compound assessed as N-dealkylated compound formation after 2 weeks by LC-MS analysis. The class given is physicochemical. As to conditions: buffer, 336 h.

The MIC is the lowest concentration that inhibits growth of the organism. For the molecule `CC(C)(C)Nc1c(-c2c3ccccc3cc3ccccc23)nc2ccccn12`, the minimal inhibitory concentration (MIC) was 7.81 µg/mL (≈ 21.4 µM) in data set [1], below 10 µg/mL against Streptococcus pyogenes, 3.91 µg/mL (≈ 10.7 µM) against Staphylococcus aureus [5] and 3.91 µg/mL (≈ 10.7 µM) with Staphylococcus aureus [6]. Further, the result (in data set [2]; in data set [3]; with Escherichia coli; in the data set with Staphylococcus aureus [4]) was inactive.
With `CN(C)CCCNc1ccc2nc(-c3c4ccccc4cc4ccccc34)c(NC(C)(C)CC(C)(C)C)n2c1.Cl`, the Stability entry in data set [7] was “Unstable”.
Turning to `CN(C)CCCNc1c2ccccc2c(-c2nc3ccccn3c2NC(C)(C)CC(C)(C)C)c2ccccc12.Cl`, the Stability entry in [7] is “Unstable”.
Regarding `c1ccc2c(-c3nc4ccccn4c3NC3CCCCC3)c3ccccc3cc2c1`, the MIC is 7.81 µg/mL (≈ 19.9 µM) in data set [1], below 10 µg/mL with Streptococcus pyogenes, 3.91 µg/mL (≈ 9.99 µM) against Staphylococcus aureus [5] and 3.91 µg/mL (≈ 9.99 µM) in the data set with Staphylococcus aureus [6]. Besides, the result in data set [2] and in data set [3] was inactive.
